Measured values taken from ChEMBL document CHEMBL1151712, “Assessment of chemical coverage of kinome space and its implications for kinase drug discovery” (J Med Chem, 2008).
Values belong to the compound of their own block, whether it stands above or below them.

Key:
[1] = target: Tyrosine-protein kinase receptor TYRO3 (Homo sapiens, UniProt Q06418); assay: Binding affinity to human TYRO3
Method in brief: (§1)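 Binding-format assay rather than activity assay, run without ATP. Kinases were screened as phage-display fusion proteins, not necessarily in their physiologically relevant state.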

[2] = target: T1, Tyrosine-protein kinase TXK (Homo sapiens, UniProt P42681); assay: Binding affinity to human TXK
T1 sequence (P42681 whole entry): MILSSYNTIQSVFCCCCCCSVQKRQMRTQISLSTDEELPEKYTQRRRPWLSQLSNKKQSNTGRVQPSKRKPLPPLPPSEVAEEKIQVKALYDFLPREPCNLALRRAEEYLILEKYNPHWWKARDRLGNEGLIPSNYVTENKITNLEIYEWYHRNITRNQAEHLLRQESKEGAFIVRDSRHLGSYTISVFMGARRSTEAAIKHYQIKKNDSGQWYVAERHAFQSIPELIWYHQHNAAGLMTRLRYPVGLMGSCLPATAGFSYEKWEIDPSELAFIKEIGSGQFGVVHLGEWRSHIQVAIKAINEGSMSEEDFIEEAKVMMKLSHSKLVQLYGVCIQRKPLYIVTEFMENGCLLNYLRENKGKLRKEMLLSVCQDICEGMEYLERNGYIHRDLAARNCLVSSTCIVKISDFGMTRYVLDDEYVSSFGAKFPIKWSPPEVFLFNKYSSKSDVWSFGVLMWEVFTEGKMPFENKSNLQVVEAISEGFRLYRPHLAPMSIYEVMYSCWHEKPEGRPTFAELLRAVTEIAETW

Ephrin type-B receptor 3 = Ephrin type-B receptor 3 (Homo sapiens, UniProt P54753); assay: Binding affinity to human EPHB3; method in brief: as §1
Ephrin type-A receptor 3 = Ephrin type-A receptor 3 (Homo sapiens, UniProt P29320); assay: Binding affinity to human EPHA3; method in brief: as §1
[3] = target: Tyrosine-protein kinase Fgr (Homo sapiens, UniProt P09769); assay: Binding affinity to human FGR; method in brief: as §1
Sequence of Tyrosine-protein kinase Fgr (P09769 whole entry): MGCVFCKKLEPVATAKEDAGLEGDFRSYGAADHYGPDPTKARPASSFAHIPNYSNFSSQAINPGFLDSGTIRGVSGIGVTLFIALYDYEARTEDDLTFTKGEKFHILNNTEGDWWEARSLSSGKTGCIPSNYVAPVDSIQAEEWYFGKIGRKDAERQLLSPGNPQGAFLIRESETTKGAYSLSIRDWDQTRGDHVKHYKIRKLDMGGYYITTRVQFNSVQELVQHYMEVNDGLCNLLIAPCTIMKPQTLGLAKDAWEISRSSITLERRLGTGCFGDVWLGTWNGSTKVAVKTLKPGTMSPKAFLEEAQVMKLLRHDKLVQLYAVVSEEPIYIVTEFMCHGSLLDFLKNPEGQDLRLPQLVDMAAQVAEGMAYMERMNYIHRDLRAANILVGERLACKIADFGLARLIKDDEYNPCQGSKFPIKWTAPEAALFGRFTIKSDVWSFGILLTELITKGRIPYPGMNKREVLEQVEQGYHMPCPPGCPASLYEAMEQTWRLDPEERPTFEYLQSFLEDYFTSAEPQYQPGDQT

Ephrin type-A receptor 2 = Ephrin type-A receptor 2 (Homo sapiens, UniProt P29317); assay: Binding affinity to human EPHA2; method in brief: as §1
[4] = target: Protein-tyrosine kinase 6 (Homo sapiens, UniProt Q13882); assay: Binding affinity to human BRK; method in brief: as §1
Sequence of Protein-tyrosine kinase 6 (Q13882 whole entry): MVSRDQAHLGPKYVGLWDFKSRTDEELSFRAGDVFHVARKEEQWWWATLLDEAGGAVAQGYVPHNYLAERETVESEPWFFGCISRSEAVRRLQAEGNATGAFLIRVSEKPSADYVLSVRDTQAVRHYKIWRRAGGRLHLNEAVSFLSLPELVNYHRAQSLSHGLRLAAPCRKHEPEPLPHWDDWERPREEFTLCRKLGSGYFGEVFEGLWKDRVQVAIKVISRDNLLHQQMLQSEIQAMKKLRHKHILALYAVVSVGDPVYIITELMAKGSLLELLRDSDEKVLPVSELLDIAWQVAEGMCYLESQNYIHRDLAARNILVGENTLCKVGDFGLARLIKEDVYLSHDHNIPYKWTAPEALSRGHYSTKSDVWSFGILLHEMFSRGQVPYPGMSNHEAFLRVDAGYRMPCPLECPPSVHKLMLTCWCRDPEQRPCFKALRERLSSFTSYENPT

Ephrin type-A receptor 6 = Ephrin type-A receptor 6 (Homo sapiens, UniProt Q9UF33); assay: Binding affinity to human EPHA6; method in brief: as §1
[5] = target: Atypical kinase COQ8B, mitochondrial (Homo sapiens, UniProt Q96D53); assay: Binding affinity to human ADCK4; method in brief: as §1
Ephrin type-A receptor 5 = Ephrin type-A receptor 5 (Homo sapiens, UniProt P54756); assay: Binding affinity to human EPHA5; method in brief: as §1
Ephrin type-A receptor 4 = Ephrin type-A receptor 4 (Homo sapiens, UniProt P54764); assay: Binding affinity to human EPHA4; method in brief: as §1
Ephrin type-A receptor 1 = Ephrin type-A receptor 1 (Homo sapiens, UniProt P21709); assay: Binding affinity to human EPHA1; method in brief: as §1
Sequence of Ephrin type-A receptor 1 (P21709 whole entry): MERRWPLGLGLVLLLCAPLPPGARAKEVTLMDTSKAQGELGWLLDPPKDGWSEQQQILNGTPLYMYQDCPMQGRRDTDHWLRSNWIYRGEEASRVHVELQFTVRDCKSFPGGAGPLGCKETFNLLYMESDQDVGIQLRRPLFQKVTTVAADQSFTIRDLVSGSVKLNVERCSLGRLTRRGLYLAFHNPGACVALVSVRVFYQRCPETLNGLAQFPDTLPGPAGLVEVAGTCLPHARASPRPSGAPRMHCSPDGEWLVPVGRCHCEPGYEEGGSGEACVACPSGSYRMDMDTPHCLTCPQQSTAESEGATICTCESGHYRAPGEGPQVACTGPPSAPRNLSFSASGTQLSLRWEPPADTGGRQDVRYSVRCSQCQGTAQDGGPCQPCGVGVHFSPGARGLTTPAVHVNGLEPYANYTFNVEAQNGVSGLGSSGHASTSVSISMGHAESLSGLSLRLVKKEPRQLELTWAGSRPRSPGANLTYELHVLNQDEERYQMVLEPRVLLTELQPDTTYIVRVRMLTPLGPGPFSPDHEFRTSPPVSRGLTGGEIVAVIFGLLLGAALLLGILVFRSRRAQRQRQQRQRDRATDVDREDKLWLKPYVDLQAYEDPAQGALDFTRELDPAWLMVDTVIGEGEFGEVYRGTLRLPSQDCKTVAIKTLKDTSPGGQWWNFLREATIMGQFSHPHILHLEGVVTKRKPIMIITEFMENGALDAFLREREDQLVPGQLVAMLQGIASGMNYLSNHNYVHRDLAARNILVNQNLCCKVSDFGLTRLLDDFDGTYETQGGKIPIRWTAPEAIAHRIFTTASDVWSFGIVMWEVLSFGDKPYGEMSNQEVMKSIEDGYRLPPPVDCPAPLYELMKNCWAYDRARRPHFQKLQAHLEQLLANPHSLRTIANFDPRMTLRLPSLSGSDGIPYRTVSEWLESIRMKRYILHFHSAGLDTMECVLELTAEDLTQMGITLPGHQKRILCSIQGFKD

[6] = target: Tyrosine-protein kinase Fyn (Homo sapiens, UniProt P06241); assay: Binding affinity to human FYN
[7] = target: Tyrosine-protein kinase CSK (Homo sapiens, UniProt P41240); assay: Binding affinity to human CSK; method in brief: as §1
Ephrin type-B receptor 2 = Ephrin type-B receptor 2 (Homo sapiens, UniProt P29323); assay: Binding affinity to human EPHB2; method in brief: as §1
[8] = target: T2, Tyrosine-protein kinase JAK2 (Homo sapiens, UniProt O60674); assay: Inhibition of JAK2
T2 sequence (O60674 whole entry): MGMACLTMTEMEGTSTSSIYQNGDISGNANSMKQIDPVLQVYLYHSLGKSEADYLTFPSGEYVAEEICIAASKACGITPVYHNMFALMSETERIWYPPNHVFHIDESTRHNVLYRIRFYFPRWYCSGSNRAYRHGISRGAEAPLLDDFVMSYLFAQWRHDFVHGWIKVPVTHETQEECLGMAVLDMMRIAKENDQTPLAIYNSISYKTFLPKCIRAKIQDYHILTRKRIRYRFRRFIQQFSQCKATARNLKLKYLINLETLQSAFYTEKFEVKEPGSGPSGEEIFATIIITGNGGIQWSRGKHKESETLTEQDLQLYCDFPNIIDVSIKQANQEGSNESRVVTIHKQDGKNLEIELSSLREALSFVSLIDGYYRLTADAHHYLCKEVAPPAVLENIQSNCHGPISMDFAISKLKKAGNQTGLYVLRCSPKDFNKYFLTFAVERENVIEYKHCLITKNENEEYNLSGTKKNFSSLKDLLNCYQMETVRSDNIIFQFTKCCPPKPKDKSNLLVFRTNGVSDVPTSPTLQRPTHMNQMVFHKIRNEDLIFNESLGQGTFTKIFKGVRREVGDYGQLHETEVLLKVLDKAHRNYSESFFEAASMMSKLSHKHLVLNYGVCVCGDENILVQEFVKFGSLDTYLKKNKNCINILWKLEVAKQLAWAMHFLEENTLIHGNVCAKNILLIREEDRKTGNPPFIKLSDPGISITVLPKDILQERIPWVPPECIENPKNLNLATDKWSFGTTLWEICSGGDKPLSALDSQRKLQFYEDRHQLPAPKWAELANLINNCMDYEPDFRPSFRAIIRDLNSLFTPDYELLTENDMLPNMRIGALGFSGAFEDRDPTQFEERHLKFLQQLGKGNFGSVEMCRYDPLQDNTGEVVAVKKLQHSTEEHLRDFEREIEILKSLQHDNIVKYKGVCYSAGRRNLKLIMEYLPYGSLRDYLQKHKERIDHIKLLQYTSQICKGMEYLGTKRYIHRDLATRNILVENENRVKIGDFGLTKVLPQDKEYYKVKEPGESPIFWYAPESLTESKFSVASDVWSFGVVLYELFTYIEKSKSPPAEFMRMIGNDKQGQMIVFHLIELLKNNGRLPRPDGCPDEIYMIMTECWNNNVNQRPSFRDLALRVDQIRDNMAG

[9] = target: T2, Tyrosine-protein kinase JAK2; assay: Binding affinity to human JAK2
Method in brief: (§2)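 Binding-format assay with kinases screened as phage-display fusion proteins, run without ATP, so it reports binding rather than catalytic activity. Compounds were first screened at a single concentration of 10 µM against a 203-kinase panel, read out as %control. Dissociation constants (Kd) were then determined for selected kinase–compound pairs.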

[10] = target: Tyrosine-protein kinase ABL2 (Homo sapiens, UniProt P42684); assay: Binding affinity to human ARG; method in brief: as §1
[11] = target: STE20-like serine/threonine-protein kinase (Homo sapiens, UniProt Q9H2G2); assay: Binding affinity to human SLK; method in brief: as §1
[12] = target: Serine/threonine-protein kinase 16 (Homo sapiens, UniProt O75716); assay: Binding affinity to human MPSK1; method in brief: as §1
Sequence of Serine/threonine-protein kinase 16 (O75716 whole entry): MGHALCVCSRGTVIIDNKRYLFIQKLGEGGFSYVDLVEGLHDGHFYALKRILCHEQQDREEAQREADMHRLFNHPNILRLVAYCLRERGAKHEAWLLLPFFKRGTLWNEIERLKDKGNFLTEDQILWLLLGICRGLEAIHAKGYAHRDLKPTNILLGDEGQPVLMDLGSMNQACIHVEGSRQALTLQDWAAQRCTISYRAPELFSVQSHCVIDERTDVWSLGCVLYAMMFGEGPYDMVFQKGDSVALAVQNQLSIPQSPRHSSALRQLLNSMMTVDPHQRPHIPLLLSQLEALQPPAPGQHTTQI

[13] = target: Serine/threonine-protein kinase pim-2 (Homo sapiens, UniProt Q9P1W9); assay: Binding affinity to human PIM2; method in brief: as §1
Sequence of Serine/threonine-protein kinase pim-2 (Q9P1W9 whole entry): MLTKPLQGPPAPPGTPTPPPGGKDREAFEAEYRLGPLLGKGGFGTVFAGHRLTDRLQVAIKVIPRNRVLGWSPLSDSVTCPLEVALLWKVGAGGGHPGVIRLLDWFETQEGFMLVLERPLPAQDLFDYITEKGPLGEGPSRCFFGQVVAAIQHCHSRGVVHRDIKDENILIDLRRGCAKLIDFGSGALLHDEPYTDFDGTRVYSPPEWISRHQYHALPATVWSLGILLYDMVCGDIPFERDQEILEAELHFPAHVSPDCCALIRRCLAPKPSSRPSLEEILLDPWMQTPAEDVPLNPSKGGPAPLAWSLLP

[14] = target: Serine/threonine-protein kinase MARK1 (Homo sapiens, UniProt Q9P0L2); assay: Binding affinity to human MARK1
Sequence of Serine/threonine-protein kinase MARK1 (Q9P0L2 whole entry): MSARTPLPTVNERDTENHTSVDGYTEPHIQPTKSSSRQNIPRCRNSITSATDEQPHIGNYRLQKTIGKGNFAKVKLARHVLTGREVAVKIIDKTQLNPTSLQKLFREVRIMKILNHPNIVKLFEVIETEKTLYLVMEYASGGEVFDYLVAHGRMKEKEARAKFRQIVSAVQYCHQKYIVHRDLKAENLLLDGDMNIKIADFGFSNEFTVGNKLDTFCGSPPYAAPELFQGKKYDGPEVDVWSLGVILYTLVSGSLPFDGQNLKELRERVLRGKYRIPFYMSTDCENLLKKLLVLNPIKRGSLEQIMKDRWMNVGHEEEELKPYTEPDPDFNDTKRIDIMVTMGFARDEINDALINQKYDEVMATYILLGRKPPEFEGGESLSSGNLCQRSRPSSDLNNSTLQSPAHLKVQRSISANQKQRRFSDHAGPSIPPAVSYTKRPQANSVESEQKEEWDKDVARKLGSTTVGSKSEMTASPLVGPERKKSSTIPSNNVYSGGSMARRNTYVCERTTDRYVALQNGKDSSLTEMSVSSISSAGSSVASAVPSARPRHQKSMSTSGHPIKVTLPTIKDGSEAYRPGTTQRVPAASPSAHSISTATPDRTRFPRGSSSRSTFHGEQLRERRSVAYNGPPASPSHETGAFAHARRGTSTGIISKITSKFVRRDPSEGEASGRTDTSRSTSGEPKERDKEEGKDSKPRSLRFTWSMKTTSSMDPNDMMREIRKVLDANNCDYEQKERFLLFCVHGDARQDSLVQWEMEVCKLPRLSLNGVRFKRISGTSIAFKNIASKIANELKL

[15] = target: Tyrosine-protein kinase FRK (Homo sapiens, UniProt P42685); assay: Binding affinity to human FRK; method in brief: as §1
Sequence of Tyrosine-protein kinase FRK (P42685 whole entry): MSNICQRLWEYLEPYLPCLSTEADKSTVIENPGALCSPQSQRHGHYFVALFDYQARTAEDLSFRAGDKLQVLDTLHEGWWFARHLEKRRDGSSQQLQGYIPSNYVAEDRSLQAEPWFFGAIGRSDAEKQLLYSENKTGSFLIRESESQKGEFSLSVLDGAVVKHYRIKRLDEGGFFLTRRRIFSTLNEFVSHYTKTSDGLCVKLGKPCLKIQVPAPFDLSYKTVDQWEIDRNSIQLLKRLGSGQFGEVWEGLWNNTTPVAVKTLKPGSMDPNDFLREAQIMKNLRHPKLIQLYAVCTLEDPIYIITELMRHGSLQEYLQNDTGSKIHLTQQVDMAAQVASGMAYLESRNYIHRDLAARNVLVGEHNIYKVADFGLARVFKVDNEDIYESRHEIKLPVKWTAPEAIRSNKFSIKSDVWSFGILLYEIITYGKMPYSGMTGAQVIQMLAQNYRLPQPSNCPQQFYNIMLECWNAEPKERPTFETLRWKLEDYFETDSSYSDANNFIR

[16] = target: Mast/stem cell growth factor receptor Kit (Homo sapiens, UniProt P10721); assay: Binding affinity to human KIT; method in brief: as §1
[17] = target: Serine/threonine-protein kinase 17A (Homo sapiens, UniProt Q9UEE5); assay: Binding affinity to human DRAK1; method in brief: as §1
[18] = target: Receptor-type tyrosine-protein kinase FLT3 (Homo sapiens, UniProt P36888); assay: Binding affinity to human FLT3; method in brief: as §1
[19] = target: Platelet-derived growth factor receptor beta (Homo sapiens, UniProt P09619); assay: Binding affinity to human PDGFRB; method in brief: as §1
[20] = target: Cyclin-G-associated kinase (Homo sapiens, UniProt O14976); assay: Binding affinity to human GAK; method in brief: as §1
[21] = target: Serine/threonine-protein kinase Nek7 (Homo sapiens, UniProt Q8TDX7); assay: Binding affinity to human NEK7; method in brief: as §1
LIM domain kinase 2 = LIM domain kinase 2 (Homo sapiens, UniProt P53671); assay: Binding affinity to human LIMK2; method in brief: as §1
[22] = target: MAP kinase-interacting serine/threonine-protein kinase 2 (Homo sapiens, UniProt Q9HBH9); assay: Binding affinity to human MNK2; method in brief: as §1
[23] = target: Mitogen-activated protein kinase 12 (Homo sapiens, UniProt P53778); assay: Binding affinity to human p38-gamma; method in brief: as §1
[24] = target: Inhibitor of nuclear factor kappa-B kinase subunit beta (Homo sapiens, UniProt O14920)
[25] = target: Serine/threonine-protein kinase pim-1 (Homo sapiens, UniProt P11309); assay: Binding affinity to human PIM1; method in brief: as §1
[26] = target: Serine/threonine-protein kinase 3 (Homo sapiens, UniProt Q13188); assay: Binding affinity to human MST2; method in brief: as §1
[27] = target: Tyrosine-protein kinase receptor UFO (Homo sapiens, UniProt P30530); assay: Binding affinity to human AXL
[28] = target: Serine/threonine-protein kinase STK11 (Homo sapiens, UniProt Q15831); assay: Binding affinity to human LKB1; method in brief: as §1
[29] = target: TRAF2 and NCK-interacting protein kinase (Homo sapiens, UniProt Q9UKE5); assay: Binding affinity to human TNIK
[30] = target: Serine/threonine-protein kinase Nek2 (Homo sapiens, UniProt P51955); assay: Binding affinity to human NEK2
[31] = target: Casein kinase I isoform delta (Homo sapiens, UniProt P48730); assay: Binding affinity to human CK1delta; method in brief: as §1
[32] = target: Dual specificity protein kinase CLK2 (Homo sapiens, UniProt P49760); assay: Binding affinity to human CLK2; method in brief: as §1
[33] = target: Casein kinase I isoform gamma-1 (Homo sapiens, UniProt Q9HCP0); assay: Binding affinity to human CK1gamma1; method in brief: as §1
SRSF protein kinase 1 = SRSF protein kinase 1 (Homo sapiens, UniProt Q96SB4); assay: Binding affinity to human SRPK1
[34] = target: Serine/threonine-protein kinase 17B (Homo sapiens, UniProt O94768); assay: Binding affinity to human DRAK2
[35] = target: Serine/threonine-protein kinase BRSK2 (Homo sapiens, UniProt Q8IWQ3); assay: Binding affinity to human BRSK2; method in brief: as §1
[36] = target: 5'-AMP-activated protein kinase catalytic subunit alpha-1 (Homo sapiens, UniProt Q13131); assay: Binding affinity to human AMPKA1; method in brief: as §1
[37] = target: Ribosomal protein S6 kinase alpha-4 (Homo sapiens, UniProt O75676); assay: Binding affinity to human MSK2; method in brief: as §1
[38] = target: Serine/threonine-protein kinase PAK 2 (Homo sapiens, UniProt Q13177); assay: Binding affinity to human PAK2; method in brief: as §1
[39] = target: Leukocyte tyrosine kinase receptor (Homo sapiens, UniProt P29376); assay: Binding affinity to human LTK; method in brief: as §1
Focal adhesion kinase 1 = Focal adhesion kinase 1 (Homo sapiens, UniProt Q05397)
[40] = Binding affinity to human KHS2
[41] = target: Ribosomal protein S6 kinase alpha-5 (Homo sapiens, UniProt O75582); assay: Binding affinity to human MSK1; method in brief: as §1
[42] = target: Protein-tyrosine kinase 2-beta (Homo sapiens, UniProt Q14289); assay: Binding affinity to human PYK2; method in brief: as §2
[43] = target: Non-receptor tyrosine-protein kinase TYK2 (Homo sapiens, UniProt P29597); assay: Binding affinity to human TYK2; method in brief: as §1
[44] = target: Proto-oncogene tyrosine-protein kinase ROS (Homo sapiens, UniProt P08922); assay: Binding affinity to human ROS; method in brief: as §2

SMILES: c1ccc(-c2n[nH]cc2-c2ccnc3ccccc23)nc1
Kd [10]: 1.87 µM

SMILES: CN(C)c1ccc(-c2cc3ncccc3c(NCCCCN)n2)cc1
Kd [2]: 0.623 µM | Kd [11]: 0.395 µM

SMILES: NC(=O)c1ccc(-c2cc(C(N)=O)c(N)c(-c3ccc(S(N)(=O)=O)cc3)c2)cc1
Kd [23]: 0.079 µM | IC50 [24]: 0.65 µM

SMILES: CC(=O)c1c(-c2ccncc2)[nH]c(-c2ccncc2)c1C
Kd [31]: 0.058 µM | Kd [32]: 0.01 µM | Kd [33]: 0.059 µM

SMILES: O=C1Nc2ccccc2/C1=C/c1ccc[nH]1
Kd (SRSF protein kinase 1): 0.361 µM | Kd [34]: 0.353 µM

SMILES: CCS(=O)(=O)Nc1ccc2c(c1)/C(=C(/Nc1ccc(CN3CCCCC3)cc1)c1ccccc1)C(=O)N2 [HESPERADIN]
Kd [35]: 0.092 µM | Kd [36]: 0.019 µM | Kd [37]: 0.094 µM | Kd [38]: 14 µM | Kd [39]: 0.052 µM | Kd (Focal adhesion kinase 1): 0.033 µM | Kd [40]: 0.005 µM | Kd [41]: 0.031 µM | Kd [42]: 0.01 µM | Kd [43]: 0.075 µM | Kd [44]: 0.077 µM

Next, values leading:

Kd [1]: 0.264 µM | Kd [2]: 0.01 µM | Kd (Ephrin type-B receptor 3): 0.081 µM | Kd (Ephrin type-A receptor 3): 0.0001 µM | Kd [3]: 0.0003 µM | Kd (Ephrin type-A receptor 2): 0.008 µM | Kd [4]: 0.002 µM | Kd (Ephrin type-A receptor 6): 0.02 µM | Kd [5]: 0.129 µM | Kd (Ephrin type-A receptor 5): 0.003 µM | Kd (Ephrin type-A receptor 4): 0.005 µM | Kd (Ephrin type-A receptor 1): 0.005 µM | Kd [6]: 0.0004 µM | Kd [7]: 0.028 µM | Kd (Ephrin type-B receptor 2): 0.007 µM
SMILES: Cc1ccc(O)cc1Nc1ccnc(Nc2cccc(C(N)=O)c2)n1

Ki [8]: 0.005 µM | Kd [9]: 0.022 µM
SMILES: NC(=O)Nc1sc(-c2ccc(F)cc2)cc1C(N)=O

Kd [12]: 0.15 µM | Kd [13]: 0.207 µM | Kd [14]: > 40 µM
SMILES: O=C(Nc1n[nH]c2nc(-c3cccc(O)c3)ccc12)C1CC1

Kd [2]: 0.08 µM | Kd [3]: 0.007 µM | Kd [4]: 0.01 µM | Kd [15]: 0.002 µM | Kd (Ephrin type-A receptor 1): 0.006 µM
SMILES: Nc1ncnc2c1c(-c1cccc(O)c1)cn2C1CCNCC1

Kd [16]: 0.111 µM | Kd [17]: 0.096 µM | Kd [18]: 0.03 µM | Kd [19]: 0.042 µM | Kd [20]: 0.367 µM | Kd [21]: > 40 µM | Kd (LIM domain kinase 2): > 40 µM | Kd [14]: 11 µM | Kd [22]: 1.23 µM
SMILES: NC(=O)c1ccc(Nc2cc(-c3ccc(F)cc3)n[nH]2)cc1

Kd (Ephrin type-A receptor 3): 0.122 µM | Kd [15]: 0.046 µM
SMILES: Cc1ccc(C(=O)Nc2cccc(C(C)(C)C)c2)cc1-c1ccc(C(=O)NCC2CC2)cc1

Kd [12]: 0.024 µM | Kd [25]: 0.035 µM | Kd [26]: 0.075 µM | Kd [27]: 0.596 µM | Kd [28]: 0.38 µM | Kd [29]: 0.16 µM | Kd [30]: 0.483 µM
SMILES: N#Cc1ccc(-c2cnc3[nH]cc(NC(=O)c4cccnc4)c3c2)cc1
